Values joined by “and” are separate entries in the source; they are usually repeats but may differ in a detail not shown here. Equal entries are not always repeated. Bridge positions count the residues as written; N and C are the ends. Square brackets hold non-standard residues; d marks the D form. Peptide text beside a SMILES is read from it. * marks the point of attachment. DOTA = O=C(O)CN1CCN(CC(=O)O)CCN(CC(=O)*)CCN(CC(=O)O)CC1; Thr(ol) = C[C@@H](O)[C@H](N)CO
Assays:
[1] = test system: corticotropinomas; settings: PET/CT; cited from earlier work
[2] = cited from earlier work
[3] = Shelf-life / stability in normal saline; assay type: physicochemical
In short: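 Shelf-life: radiotracer kept in normal saline at room temperature and examined for up to 4 h.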

[4] = Stability in human serum at 37 °C; assay type: in vitro ADME
[5] = Sterility test; settings: no visible growth or turbidity for up to 14 days
[6] = Endotoxin test; settings: V = 2 mL, dilution factor 10; limit <175 EU/V
In short: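 Chromogenic endotoxin assay per USP 85 on the in-house-prepared radiotracer. Results and the acceptance limit are expressed as endotoxin units per injection volume (EU/V).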

[7] = Plasma protein binding, TCA precipitation method; assay type: in vitro ADME; settings: 37 °C, 10% TCA
[8] = target: T1, recombinant human V1b receptor (Homo sapiens, UniProt P47901); experiment: In-vitro receptor binding assay
T1 sequence (P47901 1-424): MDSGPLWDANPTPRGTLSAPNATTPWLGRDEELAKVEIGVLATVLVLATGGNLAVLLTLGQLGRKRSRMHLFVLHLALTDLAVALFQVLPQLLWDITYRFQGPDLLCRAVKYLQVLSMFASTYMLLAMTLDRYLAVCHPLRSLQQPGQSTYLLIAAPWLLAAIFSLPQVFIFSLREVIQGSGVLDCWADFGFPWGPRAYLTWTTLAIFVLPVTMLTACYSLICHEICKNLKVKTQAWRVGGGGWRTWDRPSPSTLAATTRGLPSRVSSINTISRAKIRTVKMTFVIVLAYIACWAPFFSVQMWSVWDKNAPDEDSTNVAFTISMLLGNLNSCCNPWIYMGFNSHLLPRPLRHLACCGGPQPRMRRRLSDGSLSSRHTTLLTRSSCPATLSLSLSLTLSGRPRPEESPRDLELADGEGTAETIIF

[9] = Ex vivo biodistribution in healthy Wistar rats
In short: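 Nine healthy male Wistar rats (16 weeks, 274 ± 13 g) each received 8 ± 1.1 MBq radiotracer IV via the penile vein. Under ketamine (40 mg/kg) plus xylazine (4 mg/kg) anaesthesia, rats were killed by cervical dislocation at 30, 60 and 120 min (n = 3 per time). Organs were weighed and gamma-counted (NaI(Tl)). %ID/g used injected counts corrected for injection-site and syringe residues. Blood pool was taken as 7% of body weight. Mean ± SD.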

[10] = test system: corticotropinoma; settings: cited from earlier work

## OC[C@H]1OC(O)[C@H]([18F])[C@@H](O)[C@@H]1O (some centres unmarked) [[^18F]FDG]
[1]
  sensitivity for corticotropinomas: 40%

## Desmopressin
[2]
  plasma half-life: ~ 55 min

## C[C@@H](O)[C@@H](CO)NC(=O)[C@@H](CCCNC(=N)N)NC(=O)[C@@H]1CCCN1C(=O)[C@@H]1CSSC[C@H](NC(=O)[C@H](Cc2ccccc2)NC(=O)CN2CCN(CC(=O)O)CCN(CC(=O)O)CCN(CC(=O)O)CC2)C(=O)N[C@@H](Cc2ccc(O)cc2)C(=O)N[C@@H](Cc2ccccc2)C(=O)N[C@@H](CCC(N)=O)C(=O)N[C@@H](CC(N)=O)C(=O)N1 [[^68Ga]Ga-DOTA-mDesmo, metal not drawn] ({DOTA}-FCYFQNCP[dR][Thr(ol)]; disulfide 2-7)
[3]; PBS, 37 °C
  stability (single radio peak at Rf 0.0): up to 4 h
[3]; normal saline, room temperature
  shelf-life (single radio peak at Rf 0.0): up to 4 h
[4]
  stability (single radio peak at Rf 0.0): up to 4 h
[5]
  sterility: sterile
[6]
  endotoxin value: 8.6 ± 1.2 EU/V
[7]
  fraction unbound at 1 h: 0.344
[8]; V1b 15.6 nM, tracer 0.3 µM
  Binding (%) (Mean ± SD): 5.1 ± 1.3%
[8]; V1b 62.5 nM, tracer 0.3 µM
  Binding (%) (Mean ± SD): 25.7 ± 2.4%
[8]; V1b 125 nM, tracer 0.3 µM
  Binding (%) (Mean ± SD): 30.7 ± 1.9%
[8]; V1b 250 nM, tracer 0.3 µM
  Binding (%) (Mean ± SD): 44 ± 2.2%
[8]; V1b 250 nM, tracer 0.3 µM + cold DOTA-mDesmo 5 µM
  Binding (%) (Mean ± SD): 38.8 ± 1.7%
[8]; V1b 250 nM, tracer 0.3 µM + cold DOTA-mDesmo 20 µM
  Binding (%) (Mean ± SD): 22% and 22.1 ± 2.1%
[9]; 120 min, blood volume assumed 7% of body weight
  total blood pool, share of the injected activity: ~ 3%
[9]; rat, in vivo
  route of excretion: primarily excreted via the renal route
[9]; time following administration
  clearance from muscles, lungs, adrenals, liver, pancreas, spleen and heart: ≤ 120 min
[10]; 4 patients of ECS
  uptake in the pituitary of patients with ECS: no uptake
[10]; PET/CT, 24 patients of CD
  diagnostic accuracy: 100%
[10]; of 24 patients of CD
  patients of CD in whom the pituitary tumor was localized: 24 patients

Source: paper PMC12373759 (Communications Medicine, 2025)
